ZTA counter: counter-screen for EBNA-1 inhibitors: inhibitors of Epstein-Barr virus ZTA | P03206 | ZTA-DNA binding, fluorescence polarization | inhibition, % at 11 µM | 320,000 tested, 0.15% active; in the data active = inhibition above about 33%
EBNA-1 inhibitor: blocks EBNA-1 binding to DNA; EBNA-1 DNA binding, fluorescence polarization; AID 1950; inhibition, % at 14.8 µM; 300,000 tested, 0.34% active; in the data active = inhibition above about 28%
PABP FP inh: blocks human PABP binding to poly(A) RNA | inhibition, % at 35 µM | 290,000 tested, 1% active | P11940 | fluorescence polarization | AID 2014;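 note: calls also rest on retests at 20 µM and on dose response follow-up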
Target sequence (P11940 whole entry, looked up): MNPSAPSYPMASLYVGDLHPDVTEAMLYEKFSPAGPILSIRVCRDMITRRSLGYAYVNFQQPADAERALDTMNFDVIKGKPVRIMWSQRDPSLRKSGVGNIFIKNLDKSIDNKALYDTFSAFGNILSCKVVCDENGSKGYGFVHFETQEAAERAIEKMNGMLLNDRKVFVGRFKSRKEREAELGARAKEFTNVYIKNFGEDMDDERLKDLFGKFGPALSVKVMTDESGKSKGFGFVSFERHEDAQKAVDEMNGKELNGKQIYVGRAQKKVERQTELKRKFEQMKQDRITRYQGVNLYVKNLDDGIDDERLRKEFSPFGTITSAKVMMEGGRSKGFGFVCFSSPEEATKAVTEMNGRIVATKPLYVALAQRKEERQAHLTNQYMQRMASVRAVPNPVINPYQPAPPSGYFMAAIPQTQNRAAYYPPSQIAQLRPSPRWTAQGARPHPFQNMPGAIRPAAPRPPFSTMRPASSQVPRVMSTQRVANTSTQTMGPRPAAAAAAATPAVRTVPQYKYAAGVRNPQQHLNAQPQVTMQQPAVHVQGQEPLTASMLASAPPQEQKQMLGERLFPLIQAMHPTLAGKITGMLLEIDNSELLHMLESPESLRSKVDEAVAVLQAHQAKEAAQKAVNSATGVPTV
eIF4H inh: inhibitors of RNA binding by human eIF4H | Q15056 | eIF4H fluorescence polarization binding assay | inhibition, % at 35 µM | 290,000 tested, 0.94% active;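 note: calls also rest on retests at 20 µM and on dose response follow-up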
PABP1 MLLE inh: blocks PAM2 peptide binding to the PABP1 MLLE domain; P11940; GST-MLLE / FITC-PAM2 fluorescence polarization; inhibition, % at 20 µM; 360,000 tested, 0.36% active; AID 588489; in the data active = inhibition above about 35%, passing the limit was not always enough;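 note: plate controls were DMSO wells with GST-MLLE for no effect and wells lacking GST-MLLE protein for full effect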
NS3 helicase inh: inhibitors of Hepatitis C virus NS3 helicase; NS3 helicase DNA unwinding, Cy5 molecular beacon fluorescence; inhibition, % at 10.9 µM; 290,000 tested, 0.56% active;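 active = inhibition above the mean of all tested compounds plus 3 SD, set per campaign, cut at about 35% in these data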;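 note: 0% = DMSO wells and 100% = thioflavine S control wells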
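assay system = NS3 helicase fragment of HCV | buffer or medium = MOPS pH 6.5, MgCl2, DTT, Tween20, BSA | timing = 60 min unwinding reaction at 25 °C after ATP addition | signal = Cy5 beacon fluorescence read at start and 1 h | read-out basis = % inhibition of unwinding | control set = low DMSO, high thioflavine S at 110 µM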
* marks the source's active call; other numbers are inactive results; ? = inconclusive; nt = no result shown; + = active, no number. Shown are actives, neighbours in structure and some others; about 2.1% of the full set was active somewhere. Unless noted, the rule behind the calls is not given here.

SMILES	ZTA counter	EBNA-1 inhibitor	PABP FP inh	eIF4H inh	PABP1 MLLE inh	NS3 helicase inh
FC(F)(F)c1ccc(Cl)c(-n2c(-c3cc(-c4ccco4)[nH]n3)n[nH]c2=S)c1	-7.7	-7.0	32.6*	?	-54.5	27.9
Cn1cc(-c2nnnn2-c2ccc(Cl)cc2)c(=O)c2ccccc21	6.7	2.2	0.6	-1.6	-1.4	3.7
Cc1ccc(C(=O)N/C(=C/c2cccc([N+](=O)[O-])c2)C(=O)NCC2CCCO2)cc1 (stereo not given)	13.2	0.2	6.4	-2.9	-3.3	3.0
O=[N+]([O-])c1cccc(C(=Nc2cccc(Cl)c2)NO)c1	-25.4	12.1	13.8*	70.3*	2.6	14.5
COc1ccc(-n2c(SCC(=O)Nc3nccs3)nc3sc4c(c3c2=O)CCN(C)C4)cc1	-5.7	-5.8	-14.2	-5.7	-6.8	-53.2
COc1ccc(OC)c(/C=N/NC(=O)CCc2ccc(O)c(O)c2)c1	-2.3	2.2	71.2*	21.0*	6.0	14.2
CCc1ccc(Nc2c([N+](=O)[O-])c(=O)oc3ccccc23)cc1	2.2	-1.0	4.3	7.2	1.0	-21.2
O=C(Nc1ccc(F)c(Cl)c1)c1ccc2sc([C@@H]3O[C@H](CO)[C@H](O)[C@H](O)[C@H]3O)nc2c1	nt	nt	nt	nt	-5.7	nt
N#Cc1c(NC(=O)CSc2nnc(-c3ccco3)n2-c2ccccc2)sc2c1CCC2	21.3	10.2	8.5	49.4	-12.8	9.6
COc1cc(CN(C)C(=O)C(=O)c2c[nH]c3ccccc23)ccc1O	nt	nt	nt	nt	-13.2	nt
CC(=O)Nc1ccc(NC(=O)CSc2nc3nc(C)cc(C)c3c(=O)[nH]2)cc1	-3.1	-4.0	7.6	-10.7	4.8	3.9
COc1ccccc1/C=C\C=N\n1c(-c2ccc(Cl)cc2Cl)n[nH]c1=S	2.5	2.4	3.8	14.4	-81.3	-2.9
CCOC(=O)C(CC)Sc1nc2c(c(=O)[nH]c(=O)n2C)n1CCc1ccccc1 (stereo not given)	16.6	2.2	-10.1	1.3	39.9*	-2.3
N#C/C(=C\c1ccccc1[N+](=O)[O-])C(=O)NC1CCCCC1	-19.3	-5.6	4.4	-1.2	54.7*	1.7
c1coc(-c2ccnc3ncnn23)c1	-4.0	-7.3	8.6	-12.2	15.3	0.3
O=C(CNC(=O)c1ccccc1)NCCc1nc2ccccc2[nH]1	-9.8	-19.3	9.7	-2.7	-11.1	-1.8
Cc1cccnc1NC(=S)NC(=O)c1cccs1	8.9	6.5	2.6	-3.5	38.6*	2.8
O=c1nc2s/c(=C\c3ccc(-c4ccccc4[N+](=O)[O-])o3)c(=O)n2nc1-c1ccccc1	nt	nt	16.8	102.1	72.6	42.8*
C=C(C)C(=O)Nc1cccc(C2=NOC3(C2)C[C@@H](C(N)=O)N(C(=O)C2(C)CC2)C3)c1 (stereo not given in full)	25.5	2.9	69.9*	99.6*	2.7	nt
COc1ccccc1OCC(=O)NCC1CCCN(Cc2cnn(C)c2C)C1 (stereo not given)	21.5	-2.9	-1.0	-11.8	7.4	5.1
COC(=O)/C(C#N)=C/c1c(N2CCN(C)CC2)nc2ccccn2c1=O	-1.2	-2.1	10.1	-4.8	18.8	14.4
O=C(CCNC(=O)c1ccco1)Nc1ccc(OC(F)F)c(Cl)c1	3.7	11.1	-8.5	-1.7	0.0	-4.2
Cc1cc(C)n2nc(SCc3cc(=O)oc4ccc5ccccc5c34)nc2n1	-5.1	-8.8	12.9	28.6	40.2*	8.7
Cc1cnc(C(=O)NCCc2ccc(Cl)cc2)cn1	nt	nt	6.7	8.7	-6.3	3.0
CCOC(=O)N1CCN(Cc2c(O)ccc3ccccc23)CC1	8.8	10.0	2.2	-1.7	39.8*	-8.7
SMILES	ZTA counter	EBNA-1 inhibitor	PABP FP inh	eIF4H inh	PABP1 MLLE inh	NS3 helicase inh
Cc1cccc(C)c1NC(=S)Nc1ccc(Cl)c(Cl)c1	2.9	2.3	4.1	-4.2	45.4*	5.5
OCCOCCN1CCN(C2=Nc3ccccc3Sc3ccccc32)CC1	-3.3	7.1	12.8	-7.4	-2.9	-16.6
CC(=O)N1C(=O)/C(=C2\SC(=S)N(c3c(C)n(C)n(-c4ccccc4)c3=O)C2=O)c2ccccc21	9.4	-1.0	10.4	-3.1	47.4*	0.9
CCc1c(O)nc(SCC(=O)Nc2c(C)cccc2C)n(-c2ccc(F)cc2)c1=O	nt	nt	nt	nt	-82.4	nt
O=C(Nc1cc2nn(-c3ccccc3)nc2cc1Cl)c1ccco1	24.9	1.5	57.6*	27.6*	-16.8	4.3
Cc1cc(C)n(-c2nc3c(c(=O)[nH]c(=O)n3C)n2C)n1	-2.8	2.3	4.6	-1.1	0.1	-0.2
O=C(Nc1cccc(S(=O)(=O)NC2=NCCC2)c1)c1cc(-c2ccco2)nc2ccccc12	-14.3	-1.1	67.5*	89.5*	-27.6	44.8*
CCn1c(SCC(=O)NC(=O)NCc2ccco2)nc2sc(C)c(C)c2c1=O	-11.2	27.9*	50.1*	81.7*	-21.8	8.7
CCOC(=O)c1c(N2C(=O)CC(Sc3ccccc3C(=O)O)C2=O)sc2c1CCCC2 (stereo not given)	4.8	-9.3	1.7	-12.7	49.5*	27.7
Cc1ccc2nc(N3CCN(c4ccccc4F)CC3)c(C=O)c(=O)n2c1	5.4	9.9	20.8*	57.6	16.9	2.7
Cc1ccc2cc3c(N)c(C(=O)Nc4c(C)[nH]c(=O)[nH]c4=O)sc3nc2c1	5.9	16.1	80.7*	5.2	-1.1	6.6
COCCn1c(SCC(=O)N2CCOCC2)nnc1-c1ccco1	2.0	-0.8	-2.9	86.8	-4.0	5.4
CC(C)(C)NC(=O)CSc1nccn1Cc1ccccc1	5.5	3.8	42.3*	67.6*	-64.7	-8.9
CCCCc1ccc(NC(=O)CC(C)(C)C)cc1	-9.3	8.1	+	98.0*	1.6	-7.2
FC(F)(F)c1ccccc1NC(=S)Nc1cccc2cnccc12	nt	nt	+	94.5*	6.7	-0.3
CC1=NN(c2ccc(N)cc2)C(=O)C1	4.3	-4.8	55.8*	7.0	22.4	-3.0
CC[N+]1(CC(O)COC2CC(C)CC(C)(C)C2)CCOCC1 (stereo not given)	1.6	-8.8	62.2*	-1.7	-114.3	-2.0
N#Cc1nc(-c2cccs2)oc1N1CCN(Cc2ccccc2)CC1	-3.3	-0.7	-1.7	-9.1	1.2	-4.9
C(=C\c1ccco1)/C=N/n1cnnc1	-2.5	-7.7	71.8*	92.7*	-1.5	2.8
O=C(CN1CCCCCC1)Nc1cc([N+](=O)[O-])ccc1Cl	-13.1	-3.9	4.9	0.7	9.0	-0.8
CCN(C(=O)CSc1n[nH]c(-c2ccc(OC)cc2)n1)c1c(N)n(Cc2ccccc2)c(=O)[nH]c1=O	nt	nt	nt	nt	-34.4	nt
CCc1nnc(NC(=O)CSc2ccc(-c3ccc(F)cc3)nn2)s1	-1.6	5.3	-5.0	0.6	nt	-0.1
Cc1ccc2nc(NCc3ccccc3)c(C=NCc3cccnc3)c(=O)n2c1	16.6	-7.6	-7.1	-8.1	-13.9	9.0
Cc1ccc(-n2nc3ccc(NC(=S)NC(=O)/C=C/c4ccco4)cc3n2)cc1	-1.4	5.4	+	88.0	-6.6	13.4
O=c1c2ccc([N+](=O)[O-])c3cccc(c32)c2nc3ccccc3n12	-4.0	-8.3	10.6	12.6	nt	13.2
CCOC(=O)N1CCN(Cc2ccc3c(c2)OCO3)CC1	1.2	-1.9	-4.2	12.5	-1.0	11.6
NC(=O)c1nsc(C(=O)N(Cc2ccccc2F)C(C(=O)NCC2CCCO2)c2ccc(F)cc2)c1N (stereo not given)	-14.7	5.5	3.4	1.1	5.2	14.4
